# Activity calls are given as the source filed them. No cut-off for these calls is given here.
# Key:
# [1] = Growth inhibition of human M10 cells after 48 hrs by MTT assay; type: cell-based; details: M10, 48 h
# MDA-MB-231 [2] = test: Increase in cdc2 phosphorylation at Tyr15 expression in human MDA-MB-231 cells after 24 hrs by Western blot analysis; type: functional, cell-based
# Procedure, shortened: (§1)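 MDA-MB-231 cells treated with 0.2, 0.4 or 0.8 μM for 24 and 48 h. Attached and floating cells were lysed in RIPA-type buffer with protease inhibitors, and protein was quantified by BCA. Equal protein was run on 10%/15% SDS-PAGE and transferred to nitrocellulose. Blots were probed 1 h at room temperature for phospho-cdc2, cyclin B1, caspase-3, bak/bcl-2 or actin loading control, with HRP secondary and ECL detection.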
# MDA-MB-231 [3] = test: Cell cycle arrest in human MDA-MB-231 cells at accumulation at G2/M phase at 0.8 uM after 48 hrs by propidium iodide staining-based flow cytometric analysis (reference value: 32%); type: functional
# MDA-MB-361 [4] = test: Growth inhibition of human MDA-MB-361 cells after 48 hrs by MTT assay; type: functional, cell-based; details: MDA-MB-361, 48 h
# MDA-MB-231 [5] = test: Selectivity ratio of IC50 for human Detroit 551 cells to IC50 for human MDA-MB-231 cells
# Detroit 551 [6] = test: Selectivity ratio of IC50 for human Detroit 551 cells to IC50 for human SW620 cells
# MDA-MB-231 [7] = test: Cell cycle arrest in human MDA-MB-231 cells at accumulation at subG1 phase at 0.8 uM after 24 hrs by propidium iodide staining-based flow cytometric analysis (reference value: 2%); type: functional
# MDA-MB-231 [8] = test: Antiproliferative activity against human MDA-MB-231 cells assessed as decrease in cell count at 0.1 to 0.8 uM by trypan blue dye exclusion assay; type: functional, cell-based; details: TDE = time-dependent effect
# Procedure, shortened: (§2)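 MDA-MB-231 cells seeded at 2 × 10^5 per well in 6-well plates, treated 24 h later in triplicate with compound (0.1–0.8 μM) or DMSO vehicle in 10% FBS DMEM/F12. Cells harvested by trypsinization at 24, 48 and 72 h, stained with 0.4% trypan blue and counted on a hemocytometer; three independent experiments.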
# Detroit 551 [9] = test: Growth inhibition of human Detroit 551 cells after 48 hrs by MTT assay; type: cell-based; details: Detroit 551, 48 h
# MDA-MB-231 [10] = test: Decrease in cyclin B1 expression in human MDA-MB-231 cells at 0.8 uM after 48 hrs by Western blot analysis; type: functional, cell-based; procedure, shortened: as §1
# MDA-MB-361 [11] = test: Selectivity ratio of IC50 for human Detroit 551 cells to IC50 for human MDA-MB-361 cells
# SW480 [12] = test: Growth inhibition of human SW480 cells after 48 hrs by MTT assay; type: functional, cell-based; details: SW480, 48 h
# SW480 [13] = test: Selectivity ratio of IC50 for human MT10 cells to IC50 for human SW480 cells
# Procedure, shortened: (§3)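 Ratio of the IC50 in normal M10 cells to the IC50 in each cancer line. […] The paper reports the fold difference as the normal-cell to tumour-cell IC50 ratio.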
# SW48 [14] = test: Selectivity ratio of IC50 for human MT10 cells to IC50 for human SW48 cells; procedure, shortened: as §3
# MDA-MB-231 [15] = test: Ratio of IC50 for cyclic tetramer to compound for human MDA-MB-231 cells after 48 hrs by MTT assay; type: functional
# MDA-MB-231 [16] = test: Induction of apoptosis in human MDA-MB-231 cells assessed as PARP cleavage after 24 to 48 hrs by Western blot analysis; type: functional, cell-based
# MCF7 [17] = test: Selectivity ratio of IC50 for human MT10 cells to IC50 for human MCF7 cells; procedure, shortened: as §3
# MDA-MB-231 [18] = test: Cell cycle arrest in human MDA-MB-231 cells at accumulation at G1 phase at 0.8 uM after 48 hrs by propidium iodide staining-based flow cytometric analysis (reference value: 45%); type: functional
# Detroit 551 [19] = test: Selectivity ratio of IC50 for human Detroit 551 cells to IC50 for human U87MG cells
# MDA-MB-468 [20] = test: Selectivity ratio of IC50 for human MT10 cells to IC50 for human MDA-MB-468 cells; procedure, shortened: as §3
# [21] = Growth inhibition of human U87MG cells after 48 hrs by MTT assay; type: functional, cell-based, U-87MG ATCC; details: U-87 MG
# MCF7 [22] = test: Growth inhibition of human MCF7 cells after 48 hrs by MTT assay; type: functional, cell-based; details: MCF7, 48 h
# MDA-MB-231 [23] = test: Antiproliferative activity against human MDA-MB-231 cells assessed as decrease in cell count after 72 hrs by trypan blue dye exclusion assay; type: functional, cell-based; procedure, shortened: as §2
# MCF7 [24] = test: Ratio of IC50 for 3,3'-diindolylmethane to compound for human MCF7 cells after 48 hrs by MTT assay; type: functional
# A549 [25] = test: Growth inhibition of human A549 cells after 48 hrs by MTT assay; type: functional, cell-based; details: A549, 48 h
# MDA-MB-231 [26] = test: Increase in cyclin B1 expression in human MDA-MB-231 cells after 48 hrs by Western blot analysis; type: functional, cell-based; procedure, shortened: as §1
# MDA-MB-231 [27] = test: Induction of apoptosis in human MDA-MB-231 cells assessed as bak protein level after 48 hrs by Western blot analysis; type: functional, cell-based; procedure, shortened: as §1
# MDA-MB-231 [28] = test: Induction of apoptosis in human MDA-MB-231 cells assessed as caspase 3 cleavage after 24 to 48 hrs by Western blot analysis; type: functional, cell-based; procedure, shortened: as §1
# SW48 [29] = test: Growth inhibition of human SW48 cells after 48 hrs by MTT assay; type: functional, cell-based; details: SW48, 48 h
# MDA-MB-468 [30] = test: Growth inhibition of human MDA-MB-468 cells after 48 hrs by MTT assay; type: functional, cell-based; details: MDA-MB-468, 48 h
# A549 [31] = test: Selectivity ratio of IC50 for human MT10 cells to IC50 for human A549 cells; procedure, shortened: as §3
# MDA-MB-231 [32] = test: Increase in cyclin B1 expression in human MDA-MB-231 cells after 24 hrs by Western blot analysis; type: functional, cell-based; procedure, shortened: as §1
# SW48 [33] = test: Selectivity ratio of IC50 for human Detroit 551 cells to IC50 for human SW48 cells
# SW480 [34] = test: Selectivity ratio of IC50 for human Detroit 551 cells to IC50 for human SW480 cells
# MDA-MB-231 [35] = test: Induction of apoptosis in human MDA-MB-231 cells assessed as bak protein level after 24 hrs by Western blot analysis; type: functional, cell-based; procedure, shortened: as §1
# MDA-MB-231 [36] = test: Cell cycle arrest in human MDA-MB-231 cells at accumulation at S phase at 0.8 uM after 48 hrs by propidium iodide staining-based flow cytometric analysis (reference value: 20%); type: functional
# SW-620 = test: Growth inhibition of human SW620 cells after 48 hrs by MTT assay; type: functional, cell-based; details: SW-620, 48 h
# MDA-MB-231 [37] = test: Induction of apoptosis in human MDA-MB-231 cells assessed as increase in late apoptotic cells at 0.4 uM by annexinV propidium iodide staining-based flow cytometric analysis; type: functional, cell-based; details: TDE = time-dependent effect
# Procedure, shortened: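 MDA-MB-231 cells treated with 0.4 μM, washed twice in PBS and stained with annexin V-FITC/propidium iodide. Populations scored as viable (both negative), early apoptotic (annexin V positive, PI negative) or late apoptotic/dead (both positive).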
# MCF7 [38] = test: Ratio of IC50 for cyclic tetramer to compound for human MCF7 cells after 48 hrs by MTT assay; type: functional
# MDA-MB-231 [39] = test: Cell cycle arrest in human MDA-MB-231 cells at accumulation at G2/M phase at 0.8 uM after 24 hrs by propidium iodide staining-based flow cytometric analysis (reference value: 30%); type: functional
# MDA-MB-361 [40] = test: Selectivity ratio of IC50 for human MT10 cells to IC50 for human MDA-MB-361 cells; procedure, shortened: as §3
smiles,measurement,setting,value
Oc1ccc2[nH]cc(C(c3ccc(C(c4c[nH]c5ccc(O)cc45)c4c[nH]c5ccc(O)cc45)cc3)c3c[nH]c4ccc(O)cc34)c2c1,IC50,[1],5810 nM
same,Activity,MDA-MB-231 [2],Dose-dependent effect
same,Activity,MDA-MB-231 [3],34%
same,IC50,MDA-MB-361 [4],2070 nM
same,Ratio IC50,MDA-MB-231 [5],> 44
same,Ratio IC50,Detroit 551 [6],> 20
same,Activity,MDA-MB-231 [7],6%
same,Activity,MDA-MB-231 [8],tde
same,IC50,Detroit 551 [9],> 20000 nM
same,Activity,MDA-MB-231 [10],Active
same,Ratio IC50,MDA-MB-361 [11],> 9.7
same,IC50,SW480 [12],370 nM
same,Ratio IC50,SW480 [13],15.7
same,Ratio IC50,SW48 [14],6.6
same,Ratio IC50,MDA-MB-231 [15],2
same,Activity,MDA-MB-231 [16],Dose-dependent effect
same,Ratio IC50,MCF7 [17],6.6
same,Activity,MDA-MB-231 [18],25%
same,Ratio IC50,Detroit 551 [19],> 7.3
same,Ratio IC50,MDA-MB-468 [20],7
same,IC50,[21],2730 nM
same,IC50,MCF7 [22],880 nM
same,Activity,MDA-MB-231 [23],Dose-dependent effect
same,Ratio IC50,MCF7 [24],57
same,IC50,A549 [25],2890 nM
same,Activity,MDA-MB-231 [26],Dose-dependent effect
same,Activity,MDA-MB-231 [27],Active
same,Activity,MDA-MB-231 [28],Dose-dependent effect
same,IC50,SW48 [29],880 nM
same,IC50,MDA-MB-468 [30],830 nM
same,Ratio IC50,A549 [31],2
same,Activity,MDA-MB-231 [32],Dose-dependent effect
same,Ratio IC50,SW48 [33],> 22.7
same,Ratio IC50,SW480 [34],> 54
same,Activity,MDA-MB-231 [35],Active
same,Activity,MDA-MB-231 [36],20%
same,IC50,SW-620,980 nM
same,Activity,MDA-MB-231 [37],tde
same,Ratio IC50,MCF7 [38],2
same,Activity,MDA-MB-231 [39],40%
same,Ratio IC50,MDA-MB-361 [40],2.8

# Reference: ChEMBL document CHEMBL2021927, “Synthesis and evaluation of the cytotoxicities of tetraindoles: observation that the 5-hydroxy tetraindole (SK228) induces G₂ arrest and apoptosis in human breast cancer cells” (J Med Chem, 2012)
